High-throughput results from PubChem BioAssay.
INS promoter act: activators of insulin promoter-driven GFP, primary screen, imaging, TRM-6 cells, eGFP reporter, cell count; activation, % at 2 µM; AID 1296, 2008; actives 0.81% (n = 130,000); plate-scaled: unstimulated 0, stimulated control 100;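 active = activation at 2 µM above a set limit, confirmed on inspection of the cell images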;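 also: share of cells whose green reporter signal exceeds an intensity cutoff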
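material = TRM-6 human fetal islet cells, insulin promoter–eGFP reporter | input = 1,000 TRM-6 cells seeded per well | benchmarks = stimulated versus unstimulated wells as plate controls | measured by = automated fluorescence imaging of paraformaldehyde-fixed, Hoechst-counterstained cells, green channel | schedule = compound exposure 48 h, 37 °C | reagent = tamoxifen at 0.75 µM added at seeding for reporter induction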
Of the large screens only hits and unclear results are named; the others gave an inactive call. This excerpt belongs to a sample that is enriched for hits.

O=c1c(-c2cc3ccccc3o2)[n+]([O-])c2ccccc2n1OCc1ccccn1	none
CCOc1nc(-c2ccc(Cl)cc2)nc2ccccc12	none
O=C(CN1CCCCC1)NC(=O)NCc1ccccc1	none
Cc1c(Cl)c([N+](=O)[O-])nn1CC(=O)NC12CC3CC(CC(C3)C1)C2	none
CCc1nnc(NC(=O)CN2CCN(c3nc(-c4ccccc4)cs3)CC2)s1	none
Cc1cc(N2C(=O)CC(C(C)c3ccccc3)C2=O)no1 (centres undefined)	none
CC1(C(=O)NCCN2CCOCC2)C=CC2(CCCCC2)N1C(=O)c1ccccc1 (centres undefined)	none
CCn1ccc(C(=O)Nc2c(C)nn(Cc3c(F)c(F)c(F)c(F)c3F)c2C)n1	INS promoter act 364.3
Cc1cc(C)cc(NC(=O)c2cccn2-c2ncc(C(F)(F)F)cc2Cl)c1	INS promoter act 175
CCOC(=O)C1C(=O)C=C(Nc2ccccc2F)CC1c1ccccc1 (centres undefined)	none
CCC(C)NS(=O)(=O)c1ccc(F)c(C(=O)Nc2c(F)cc(F)cc2Br)c1 (centres undefined)	none
Cc1ccc(/C=C/C(=O)NCc2ccccn2)o1	none
CCN(C(=O)COC(=O)/C=C/c1ccc(O)c(OC)c1)C1CCS(=O)(=O)C1 (centres undefined)	none
CC(C)c1ccc(CN2CC(C(=O)Nc3ccccc3)CC2=O)cc1 (centres undefined)	none
Cc1ccc(/C=C/C(=O)NCCc2c[nH]c3ccccc23)o1	INS promoter act 466.7
Cc1ccccc1Oc1ncnc(N)c1[N+](=O)[O-]	none
O=C(CN1CCN(S(=O)(=O)c2ccc(Br)cc2)CC1)Nc1ccc(F)cc1F	INS promoter act 136
O=C(CCN(NC(=O)c1ccccc1)C1=NS(=O)(=O)c2ccccc21)NC1CCCCC1	none
CCOc1ccc(N2C(=O)/C(=C/c3cccs3)N(C)C2=S)cc1	none
COc1ccc(S(=O)(=O)N(C)CC(=O)N2CCN(Cc3ccccc3)CC2)cc1C	none
O=C1c2cccc3cccc(c23)C(=O)N1CC1CCN(S(=O)(=O)c2ccc(F)cc2)CC1	none
OCc1nc2ccccc2n1CCCOc1ccccc1	none
CSc1nn2c(C)c(C)c(C)nc2c1C#N	INS promoter act 322.2
O=C(c1ccc([N+](=O)[O-])cc1)N1CCSC1c1cccc(Cl)c1 (centres undefined)	none
CCOC(=O)C1CCN(CCC(=O)Nc2ccc(F)cc2)CC1	none
CCOc1ncccc1C(=O)N1CCN(Cc2ccc3c(c2)OCO3)CC1	none
O=C(NCCCn1ccnc1)C(=O)NCC1OCCN1S(=O)(=O)c1ccc(Br)cc1 (centres undefined)	none
Cc1cccc(S(=O)(=O)NCCC(=O)OCC(=O)Nc2ccc(C#N)cc2)c1	none
CC(C)c1ccccc1NS(=O)(=O)N(C)C	INS promoter act 380.0
CCCCC(Nc1ncnc2ccccc12)C(=O)O (centres undefined)	none
CCOC(=O)C1CCCN(C(=O)Cc2ccc(Cl)cc2)C1 (centres undefined)	INS promoter act 85
CCS(=O)(=O)c1ccc2oc(SCC(=O)NC3CCCC(C)C3C)nc2c1 (centres undefined)	INS promoter act 92.9
O=C(CSc1nnc(-c2cc3ccccc3cc2O)n1Cc1ccco1)c1ccc(F)cc1	none
CCN(Cc1ccccc1)C(=O)C(C)OC(=O)c1cc(S(=O)(=O)Nc2c(C)n(C)n(-c3ccccc3)c2=O)ccc1C (centres undefined)	none
CCC(C)/C(C)=N/NC(=O)c1ccc(COc2ccc(Cl)c(C)c2)cc1 (centres undefined)	none
Cc1ccc(-c2ccc(CCC(=O)O)n2-c2cccc(O)c2)cc1	INS promoter act 291
COc1ccc(CNS(=O)(=O)c2cc(OCC(N)=O)c(C)cc2Cl)cc1	none
NC(=O)C1(N2CCCCC2)CCN(C(=O)CSc2nc3ccccc3o2)CC1	none
Cn1nc(C(=O)NCc2ccc(F)cc2)c2ccccc2c1=O	none
CCCCN1C(=O)C2Cc3c([nH]c4ccccc34)CN2C1=S (centres undefined)	none
COC(=O)c1ccccc1NC(=S)N(Cc1ccc2c(c1)OCO2)Cc1cc2ccc(OC)cc2[nH]c1=O	none
COCCn1c(-c2ccc(OC)cc2)cnc1SCC(=O)Nc1cccc2ccccc12	none
CCOC(=O)c1c(NC(=O)c2cc(-c3ccc(O)cc3)on2)sc(C(C)=O)c1C	none
CCC(C)(C)NC(=O)CN(C(=O)c1snc(C(N)=O)c1N)c1ccc2c(c1)OCO2	none
CNC(=O)CNC(=O)Nc1ccc(Cl)c(Cl)c1	none
N#CC1=C(N)C(C#N)(C#N)C(c2ccncc2)C2CN(C(=O)OCc3ccccc3)CC=C12 (centres undefined)	none
O=C(c1nn(Cc2ccccc2)c(=O)c2ccccc12)N1CCN(C/C=C/c2ccccc2)CC1	none
Cc1cc(C)nc(NS(=O)(=O)c2ccc(NC(=O)COc3ccccc3)cc2)n1	none
COc1cccc(CNC(=O)CSc2ccc(-c3ccncc3)nn2)c1	none
CC1(C)CC(=O)c2cnc(NC(=O)CSc3nc4ccccc4o3)nc2C1	INS promoter act 523.1
CCOC(=O)C1=C(CSc2nc(-c3ccccc3)ccc2C#N)OC(N)=C(C#N)C1c1ccc(OC)cc1 (centres undefined)	INS promoter act 83.7
CCOC(=O)c1cc(-c2ccccc2)n(CCC(=O)N2CCN(c3ccccn3)CC2)c1C	none
CC(=O)Nc1ccc(S(=O)(=O)N(Cc2ccccc2)C(C)C)cc1	none
CCOc1ccc(C(=S)N2CCN(C)CC2)cc1	none
CCC(=O)Nc1ccc2c(c1)ncn2-c1ccc(C)cc1	none
CCN(CC)C(=O)C(=O)c1cccn1-c1ccccc1C#N	none
O=C1S/C(=C\c2ccc(N3CCOCC3)o2)C(=O)N1Cc1c(F)cccc1Cl	none
CCC(C)(C)NC(=O)C(c1cccn1C)N(C(=O)Cn1nnc2ccccc21)c1ccc(OC)cc1 (centres undefined)	INS promoter act 150
NC(=O)CSCc1nc2ccccc2s1	none
Cc1nn(C(=O)CNS(=O)(=O)c2ccccc2)c(C)c1Sc1ccc(Cl)cc1	none
Cc1ccc(S(=O)(=O)N(CC(=O)NN=C2CCN(C)CC2)c2ccc(C(C)C)cc2)cc1	none
Cc1ccc(N=C2NC(=O)/C(=C\c3ccc(C)s3)S2)cc1	none
CC(C)CC1(C(=O)NCc2cc(F)cc(C(F)(F)F)c2)C=CCN1C(=O)c1ccccc1 (centres undefined)	none
COc1ccc(/C=N\NC(=O)c2cccc(Br)c2)c(OC)c1	none
CCCCNC(=O)C1CC(c2ccccc2[N+](=O)[O-])=NO1 (centres undefined)	INS promoter act 161
COc1ccc(NC(=O)CN(c2cccc(C(F)(F)F)c2)S(C)(=O)=O)cc1OC	none
O=C(NCc1ccc(OC(F)(F)F)cc1)C1CC(c2ccccc2[N+](=O)[O-])=NO1 (centres undefined)	none
Cc1cc(N2C(=O)CC(N3CCN(c4ccc(C(=O)c5cccs5)cc4)CC3)C2=O)no1 (centres undefined)	INS promoter act 438
CSc1ccc(/C=N/NC(=O)CNc2ccc3ccccc3c2)cc1	INS promoter act 369
CC1CCN(CC(O)COC2CC(C)CCC2C(C)C)CC1 (centres undefined)	INS promoter act 542.9
Cc1cccc(NC(=O)CN2NS(=O)(=O)c3ccccc3C2=O)c1	none
COc1ccc(-c2cc(C(F)(F)F)c(C#N)c(SCC(=O)Nc3ccc(C)cc3)n2)cc1	none
CCOc1ccc(N2C(=O)C3C(c4ccc(O)cc4)NC(CCSC)(C(=O)OC)C3C2=O)cc1 (centres undefined)	none
CCOc1ccc(NCc2ccccc2OCc2cccc(F)c2)cc1	none
COc1cccc(NC(=O)C2C3C=CC4(O3)C2C(=O)N(C(C)C)C4C(=O)NC2CCCCC2C)c1 (centres undefined)	none
Cc1cc(NC(=O)c2ccc(S(=O)(=O)N(C)C)cc2)no1	none
C/C(CCN1CCc2nc(-c3ccccc3)c(-c3ccccc3)cc2C1)=N\O[C@@H](C)c1cn([C@H](CO)Cc2ccccc2)nn1	none
COc1ccc(S(=O)(=O)NCCc2ccc(F)cc2)cc1	none
Cc1ccc(S(=O)(=O)NCC(=O)OCC(=O)Nc2cccc(S(=O)(=O)NC3=NCCCCC3)c2)cc1	none
Nc1ccc(C(=O)OC2CCOC2=O)cc1[N+](=O)[O-] (centres undefined)	none
Cc1ccc(C(=O)NCc2cccnc2)cc1S(=O)(=O)Nc1ccccc1	none
Cc1ccc(OCC(O)CNC(=O)c2ccccc2C(=O)O)cc1 (centres undefined)	none
CC(OC(=O)c1ccncc1)C(=O)Nc1cc(S(=O)(=O)N2CCCCC2)ccc1Cl (centres undefined)	none
